Drawing on the array DNA melting data of Ke et al. (doi:10.1101/2024.01.08.574731), this text covers Tm and folding enthalpy for 37 sequences.

Data set [1] in a line: melting temperature; fluorescence melt of hairpins on a sequencing array, two-state fit, raised by 9.35 °C to match UV melts. The following applies: sodium 0.088 M. The procedure, abridged: (§1)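 On a sequenced MiSeq flow cell, library hairpins with annealed Cy3 and quencher oligos were imaged for Cy3 fluorescence in 2.5 °C steps up to 60 °C, in 50 mM Na-HEPES pH 8.0, 25 mM NaCl. Normalisation used pre-quench Cy3 and control constructs. Bootstrapped two-state fits gave melting temperature and folding enthalpy, combined by inverse variance across four replicates and with fitted temperatures raised by 9.35 °C to match UV melts.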

The nature of data set [2]: folding enthalpy; higher = less favourable; fluorescence melt of hairpins on a sequencing array, two-state fit. The following applies: sodium 0.088 M. An outline of the steps: as §1

Regarding CGACACGGAAACGTTTCG (((.(((....))).))), in data set [1], the Tm came out at 44.8 °C. In addition, the folding enthalpy in data set [2] was -33.7 kcal/mol.
Turning to GATCGACTAGTCGATC ((((((....)))))), in data set [1], the Tm was 63.7 °C. In data set [2], the folding enthalpy was -45.6 kcal/mol.
Regarding GGTGTACGAAAGTAAACC (((.(((....))).))), the Tm in data set [1] is 48.6 °C. The folding enthalpy in data set [2] was -24.9 kcal/mol.
Consider GGCCAACGAAAGTTAGCC (((.(((....))).))), for which, in data set [1], the Tm is 50.1 °C. The folding enthalpy in data set [2] is -29.1 kcal/mol.
Take GCCTCGCGAAAGCATGGC (((..((....))..))): the Tm in data set [1] was 53.3 °C. For the same sequence, the folding enthalpy in data set [2] is -18.4 kcal/mol.
Turning to GCAATGCGAAAGCTTTGC ((((.((....)).)))), the Tm in data set [1] is 63 °C. Moreover, the folding enthalpy in data set [2] was -39.1 kcal/mol.
For GATCAACCGGTTGATC ((((((....)))))), in data set [1], the Tm stood at 55.9 °C. Also, the folding enthalpy in data set [2] is -53.5 kcal/mol.
Taken in the same sequence, the figures for CGCTCGGAAACGATAGCG ((((((....)))..))) were 46.9 °C and -30.9 kcal/mol.
Turning to GATCATATGCATGATC ((((((....)))))), the Tm in data set [1] was 48.2 °C. For the same sequence, in data set [2], the folding enthalpy was -40.4 kcal/mol.
With GATCGGAAGGCCGATC ((((((....)))))), in data set [1], the Tm was 53.9 °C. In addition, the folding enthalpy in data set [2] is -35.7 kcal/mol.
For the sequence GTACTGGGAAACTGGTAC ((((..(....)..)))), the Tm in data set [1] amounted to 36.5 °C. The folding enthalpy in data set [2] was -24.5 kcal/mol.
On to GATTGACGAAAGTCGATC (((.(((....))).))), for which the Tm in data set [1] turned out to be 54.2 °C. The folding enthalpy in data set [2] is -29.6 kcal/mol.
As to GCATTGGGAAACCAATAC (.(((((....))))).), in data set [1], the Tm was 32.9 °C. Further, the folding enthalpy in data set [2] is -18.4 kcal/mol.
As for GAGTACGGAAACGTGCTC (((.(((....))).))), in data set [1], the Tm is 53.8 °C. Moreover, in data set [2], the folding enthalpy was -48.9 kcal/mol.
Taken in the same sequence, the figures for GATCGTAACCACGATC ((((((....)))))) were 54.8 °C and -35.8 kcal/mol.
For the sequence GATCCCGATGGGGATC ((((((....)))))), in data set [1], the Tm stood at 63.3 °C. Also, the folding enthalpy in data set [2] was -34.8 kcal/mol.
As to GCGGGCGTCCGC ((((....)))), in data set [1], the Tm amounted to 58.6 °C. For the same sequence, the folding enthalpy in data set [2] is -23.6 kcal/mol.
GACCGCGGAAACACGGTC (((((.(....).))))): the Tm in data set [1] was 55.5 °C. The folding enthalpy in data set [2] was -52 kcal/mol.
On the same counts, the results for GCGGAAGGCCGC ((((....)))) are 53.1 °C and -21.7 kcal/mol.
On the same counts, the results for GATCTTTCCAAAGATC ((((((....)))))) are 47.3 °C and -32.9 kcal/mol.
Taken in the same sequence, the figures for CGTCGCGGAAACGCCACG (((.(((....))).))) were 45.1 °C and -33.1 kcal/mol.
For GTTGGGGGAAACCCCAGC (.(((((....))))).), the Tm in data set [1] is 49.8 °C. Further, the folding enthalpy in data set [2] is -17.3 kcal/mol.
Regarding GGTCCAGGAAACTGAACC (((.(((....))).))), the Tm in data set [1] came to 40 °C. Further, the folding enthalpy in data set [2] was -34.6 kcal/mol.
On to CGCGTCGGAAACGAGGCG (((.(((....))).))), for which, in data set [1], the Tm stood at 60.9 °C. Also, the folding enthalpy in data set [2] is -46.5 kcal/mol.
Turning to GGGCAGGGAAACCTGCTC (.(((((....))))).), the Tm in data set [1] was 59.6 °C. In addition, the folding enthalpy in data set [2] was -20 kcal/mol.
Regarding GCGCGAGGAAACTCGTGC ((.((((....)))).)), the Tm in data set [1] was 62.9 °C. Besides, the folding enthalpy in data set [2] is -42.3 kcal/mol.
For the sequence GTTCCCGAAAGGGTAAC ((((((....))).))), the Tm in data set [1] amounted to 40.9 °C. Moreover, the folding enthalpy in data set [2] is -17.6 kcal/mol.
Consider GCTCAGACGAAAGTCAGC (((..(((....)))))), for which the Tm in data set [1] worked out at 41 °C. The folding enthalpy in data set [2] is -15.5 kcal/mol.
Take GCTAATCGAAAGATGAGC (((.(((....))).))): the Tm in data set [1] was found to be 47.8 °C. Further, in data set [2], the folding enthalpy is -31.4 kcal/mol.
Regarding GTACTGCGAAAGCATAC (((.(((....)))))), the Tm in data set [1] came to 36.6 °C. For the same sequence, the folding enthalpy in data set [2] was -12 kcal/mol.
On to GAGTCAGCGAAAGCTCTC (((..(((....)))))), for which the Tm in data set [1] worked out at 30.1 °C. In addition, the folding enthalpy in data set [2] was -11.8 kcal/mol.
Turning to GCGTCCACGAAAGTGCGC (((..(((....)))))), the Tm in data set [1] was 48.6 °C. In addition, in data set [2], the folding enthalpy is -23.3 kcal/mol.
As to GTTTAGCCGAAAGGCAAC (((..(((....)))))), the Tm in data set [1] was 33.7 °C. The folding enthalpy in data set [2] was -8.63 kcal/mol.
Taken in the same sequence, the figures for GCTGCGGGAAACCGCAAC (.(((((....))))).) were 45.9 °C and -11.4 kcal/mol.
As to GCTCAACGAAAGTTTAGC (((.(((....))).))), the Tm in data set [1] was found to be 44.5 °C. In addition, the folding enthalpy in data set [2] is -28.2 kcal/mol.
On to GTTGCCCGAAAGGGTAAC (((.(((....))).))), for which, in data set [1], the Tm stood at 60.9 °C. Moreover, the folding enthalpy in data set [2] is -31.6 kcal/mol.
On the same counts, the results for GCCTCGGGAAACCGGGGC (((.(((....))).))) are 66.3 °C and -36.4 kcal/mol.
